KCNQ1 inh = inhibitors of human KCNQ1 channel, primary screen, cell-based, thallium flux, high-throughput; CHO-K1 KCNQ1, FluxOR thallium flux fluorescence; active compounds read high; AID 2642, 2010; Potassium voltage-gated channel subfamily KQT member 1 (Homo sapiens), P51787; 1.3% of 310,000 active; B-score at 10 µM;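 active = compounds whose thallium flux B-score, printed positive for inhibition, exceeds three library SD while starting fluorescence stays within three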;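 also: channel opened by potassium depolarization with thallium stimulus after 20 min compound exposure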
Target sequence (P51787 whole entry, looked up): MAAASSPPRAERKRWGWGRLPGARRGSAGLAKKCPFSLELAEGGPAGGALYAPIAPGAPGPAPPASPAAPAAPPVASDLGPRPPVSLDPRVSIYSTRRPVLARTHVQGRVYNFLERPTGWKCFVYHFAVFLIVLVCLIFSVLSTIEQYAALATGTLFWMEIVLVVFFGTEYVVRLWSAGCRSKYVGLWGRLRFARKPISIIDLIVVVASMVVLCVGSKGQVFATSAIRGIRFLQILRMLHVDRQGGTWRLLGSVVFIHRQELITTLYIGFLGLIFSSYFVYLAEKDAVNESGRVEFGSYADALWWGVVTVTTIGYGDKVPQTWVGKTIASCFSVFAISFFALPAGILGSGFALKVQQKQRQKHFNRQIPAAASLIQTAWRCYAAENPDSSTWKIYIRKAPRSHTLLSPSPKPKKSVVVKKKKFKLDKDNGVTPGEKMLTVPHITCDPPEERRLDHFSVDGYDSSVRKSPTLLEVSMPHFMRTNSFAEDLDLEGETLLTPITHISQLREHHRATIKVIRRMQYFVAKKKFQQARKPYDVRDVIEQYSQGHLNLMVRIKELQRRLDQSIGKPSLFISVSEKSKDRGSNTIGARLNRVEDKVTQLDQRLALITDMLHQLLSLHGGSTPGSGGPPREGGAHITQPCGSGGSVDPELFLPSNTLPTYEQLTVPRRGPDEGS
KCNK9 inh-1 = KCNK9 potassium channel inhibitors, primary screen, HEK293 cells, thallium flux. Potassium channel subfamily K member 9 (Homo sapiens), Q9NPC2. FluxOR thallium flux fluorescence; active compounds read low. B-score at 10 µM. 1.2% of 310,000 active. AID 488922, 2010;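 active = ratio B-score over 3 SD below the library mean, with starting fluorescence within 5 SD of its mean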;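 also: negative B-score means less thallium flux so channel inhibition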
Kir21 inh = inhibitors of mouse Kir2.1 inward-rectifier potassium channel | B-score at 10 µM | 0.85% of 310,000 active | HEK293-Kir2.1, FluxOR thallium flux fluorescence; active compounds read low | Inward rectifier potassium channel 2 (Mus musculus), P35561 | AID 1672, 2009;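 active = fluorescence ratio B-score at or below minus 3 SD of library scores, with starting-brightness B-score within 2 SD, cut at about -4.2 in these data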;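 also: channel flux triggered by added potassium and thallium sulfate stimulus; B-score of peak minus minimum fluorescence over baseline after thallium stimulus; more negative B-score means stronger Kir2.1 block with less thallium influx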
KCNQ1 pot = potentiators or activators of KCNQ1 channel, primary screen, cell-based, thallium flux, high-throughput; 0.35% of 310,000 active; B-score at 10 µM; AID 2648, 2010; Potassium voltage-gated channel subfamily KQT member 1 (Homo sapiens), P51787; CHO-K1 KCNQ1, thallium flux FluxOR fluorescence; active compounds read high;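 active = fluorescence ratio B-score, a plate-corrected score, at least three library SD, with initial intensity B-score within 5 SD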
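Assay system: CHO-K1 cells stably expressing KCNQ1. Medium: assay buffer for compound exposure, DMSO matched across wells. Timing: 37 °C overnight plating, 90-min dark dye load, 20-min compound pretreatment. Signal: kinetic FluxOR fluorescence, 10 s baseline plus 110 s post-stimulus.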
KCNK3 inh = human KCNK3 channel inhibitors, primary screen, CHO cells, FluxOR thallium flux, B-score; FluxOR fluorescence; active compounds read low; B-score at 10 µM; 0.84% of 340,000 active; Potassium channel subfamily K member 3 (Homo sapiens), O14649;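 active = B-score under library mean minus 4 SD, starting fluorescence ratio at most library mean plus 5 SD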;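 also: more negative B-score means stronger inhibition of thallium flux through KCNK3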
hERG protect = hERG rescue from dofetilide block, primary screen, cell-based, CHO-hERG, FluxOR thallium flux, dofetilide IC70; dofetilide IC70 present; activation (rescue from dofetilide block), less the hit threshold, % at 10 µM; 0.51% of 310,000 active; AID 1511, 2009;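 active = activation above the mean of controls blocked by dofetilide plus 5 SD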;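 also: thallium influx through hERG after potassium depolarization seen as dye fluorescence rise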
hERG inh = hERG channel inhibition, counter-screen for Kir2.1 inhibitor project, cell-based, thallium flux | shares compounds with Kir21 inh | hERG-expressing cells | inhibition, % at 10 µM | 20% of 320 active | AID 2236, 2010;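 also: host cells are CHO cells stably expressing hERG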
KCNK9 inh-2 = KCNK9 channel inhibition, selectivity assay for Kir2.1 inhibitor project, cell-based. shares compounds with Kir21 inh. KCNK9-expressing cells, ion flux inhibition. inhibition, % at 10 µM. 5% of 320 active. AID 2329, 2010
Kir2-1 patch inh = mouse Kir2.1 channel blockers, Kir2.1 inhibitor project, cell-based, secondary, automated electrophysiology | inhibition, % at 25 µM | shares compounds with Kir21 inh | Kir2.1 cells, automated patch-clamp current inhibition | AID 463252, 2010 | 71% of 320 active
KCNQ1 block val = KCNQ1 potassium channel inhibitors, confirmation, cell-based, Tl flux, duplicate; shares compounds with KCNQ1 inh; KCNQ1 cell line, FluxOR thallium flux fluorescence; inhibition, % at 10 µM; 93% of 1,600 active;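 active = primary screen active, with duplicate mean exceeding buffer control mean plus 3 SD of buffer wells, cut at about 28% in these data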;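 also: 0% = buffer control ratio and 100% = XE991 inhibitor control ratio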
CHO KCNQ1 ctr = thallium flux effects in parental CHO cells, counter-screen for KCNQ1 inhibitor project, cell-based, Tl flux. fluorescence ratio (Tl flux) at 10 µM. 21% of 1,600 active. parental CHO-K1, FluxOR thallium flux fluorescence ratio; active compounds read low; zero means no signal rise above baseline. shares compounds with KCNQ1 inh;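 active = mean of duplicate thallium-flux fluorescence ratios in parental host cells more than 5 SD below the buffer control mean, cut at about 0.38 in these data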;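 also: ratio is peak minus minimum fluorescence divided by baseline fluorescence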
KCNQ1 APC inh = KCNQ1 channel inhibitors, confirmation, orthogonal assay, cell-based, automated electrophysiology; shares compounds with KCNQ1 inh; KCNQ1-CHO cells, automated patch clamp current; calls only at 10 µM; 20% of 490 active;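 active = KCNQ1 current drop exceeding 3 SD of negative control wells, seen in both duplicate runs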;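 also: steady state current during a 2 s step from -80 to +40 mV; negative values mean current inhibition and positive values mean potentiation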
KCNQ2 spec = KCNQ2 channel inhibition, selectivity assay for KCNQ1 inhibitor project, cell-based | shares compounds with KCNQ1 inh | inhibition, % at 10 µM | AID 651746, 2012 | 71% of 1,600 active | KCNQ2 cells, FluxOR thallium flux fluorescence;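 active = mean percent inhibition of the KCNQ2 thallium signal more than 5 SD above the buffer-only control wells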;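 also: KCNQ2 expressed in CHO cells; 0% = buffer control wells and 100% = XE-991 inhibitor control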
KCNQ1 KCNE1 spec = KCNQ1/KCNE1 channel inhibition, selectivity assay for KCNQ1 inhibitor project, CHO-K1 cells, thallium flux, FluxOR | shares compounds with KCNQ1 inh | FluxOR thallium flux fluorescence | inhibition, % at 10 µM | 77% of 1,600 active | AID 652147, 2013;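 active = mean percent inhibition of duplicate wells above the buffer-only control mean plus 3 SD of those controls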;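 also: 0% = buffer only wells and 100% = XE-991 inhibitor control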
KCNK9 block conf = KCNK9 potassium channel inhibitors, confirmation, HEK293 cells, thallium flux, duplicate | shares compounds with KCNK9 inh-1 | FluxOR thallium flux fluorescence | inhibition, % at 10 µM | 43% of 4,900 active;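 active = thallium signal inhibited by more than 5 SD of the compound-free buffer control wells, on both duplicate plates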;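 also: 0% = assay buffer control wells without compound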
Kir21 sel = mouse Kir2.1 channel inhibition, confirmation, selectivity assay for KCNK9 modulator project, cell-based, HEK293, thallium flux; AID 492993, 2010; shares compounds with KCNK9 inh-1; 4% of 4,900 active; inhibition, % at 10 µM; Kir2.1 cells, FluxOR thallium flux fluorescence;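 active = thallium signal drop more than 5 SD beyond the mean of the no-compound control wells, seen in both duplicate plates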;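 also: signal is fluorescence rise after thallium addition divided by baseline fluorescence; plate controls were assay buffer only for no effect and full block by chlorpromazine control for full effect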
KCNK9 uninduced = thallium flux in non-induced HEK293 cells, confirmation, counter-screen for KCNK9 inhibitor project, cell-based, second counter screen, non-induced KCNK9-HEK293 | 40% of 4,900 active | shares compounds with KCNK9 inh-1 | FluxOR thallium flux | AID 492997, 2010 | inhibition, % at 10 µM;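 active = thallium signal drop beyond 5 SD of the untreated control mean, on both duplicate plates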;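 also: plate controls were buffer only IC0 wells for no effect and SID17386958 at its maximal inhibitory level for full effect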
* hit, by the source's call; i = inactive; nt = no result shown; + = active, no number. Compounds with a hit are over-represented: about 3.7% of the library has one in this group of screens. Unless noted, no rule for the calls is given here.

SMILES	KCNQ1 inh	KCNK9 inh-1	Kir21 inh	KCNQ1 pot	KCNK3 inh	hERG protect	KCNQ1 block val	CHO KCNQ1 ctr	KCNQ2 spec	KCNQ1 KCNE1 spec	others
CC1(C)OC(c2ccccc2)=C/C(=C/C=C2C(=O)NC(=S)NC2=O)O1	15*	i	-3.3	i	nt	-18	82*	0.34*	i	i
C/C(=N\N1CCCCCC1)c1c(O)n(-c2ccc(Cl)cc2)c(=O)[nH]c1=O	i	i	0.14	i	i	-8	nt	nt	nt	nt	KCNK9 block conf=i;Kir21 sel=i;KCNK9 uninduced=i
CC(Cc1ccccc1)NC(=O)Cc1ccc([N+](=O)[O-])cc1 (centres undefined)	i	i	-2.3	i	i	-12	nt	nt	nt	nt
CCCCCCn1c(=O)c(C(=O)Nc2ncccc2O)c(O)c2ccccc21	7*	i	1.1	i	i	-6	58*	0.43	62%*	50%*
COc1cccc(OC)c1CN1CCCC(C(=O)c2cccc(Cl)c2)C1 (centres undefined)	i	i	-1.3	i	i	-10	nt	nt	nt	nt	KCNK9 block conf=i;Kir21 sel=i;KCNK9 uninduced=i
CN(C)C(=S)SSC(=S)N(C)C	16*	i	-1.9	i	i	-41	0	0.55	i	i
CCCCCCn1c(=O)c(C(=O)Nc2cnccn2)c(O)c2ccccc21	9*	i	0.74	i	i	-12	44*	0.5	i	i
Fc1ccc(C(OCCN2CCCC2)c2ccc(Br)cc2)cc1 (centres undefined)	i	i	-8.4*	i	i	-18	nt	nt	nt	nt	hERG inh=70%*;KCNK9 inh-2=i;Kir2-1 patch inh=i
O=C(c1ccco1)c1cn(Cc2ccccc2Cl)c2ccccc12	7*	-7.5*	-0.77	i	i	-6	91*	0.38	102%*	152%*	KCNQ1 APC inh=i
COc1ccc(NP(=O)(Oc2cccc(C)c2)Oc2cccc(C)c2)cc1OC	i	i	1	i	i	-12	nt	nt	nt	nt
COCc1ccc(CN2CCCC(C(=O)c3sccc3C)C2)o1 (centres undefined)	i	i	0.11	i	i	-7	nt	nt	nt	nt	KCNK9 block conf=i;Kir21 sel=i;KCNK9 uninduced=i
COc1ccc(C(=O)C2CCCN(C3CSCCSC3)C2)c(C)c1 (centres undefined)	i	i	-1.2	i	i	-8	nt	nt	nt	nt	KCNK9 block conf=i;Kir21 sel=i;KCNK9 uninduced=i
COC(=O)C1=C(c2ccc(S(C)(=O)=O)cc2)C[C@@H]2CC[C@H]1N2C(=O)NCc1ccco1	i	i	-0.08	i	i	-9	nt	nt	nt	nt
CCc1ccc(CN2CCN(Cc3ccc(SC)cc3)CC2)cc1	i	i	-7.2*	i	i	-8	nt	nt	nt	nt	hERG inh=60%*;KCNK9 inh-2=i;Kir2-1 patch inh=15%*;KCNK9 block conf=i;Kir21 sel=60%*;KCNK9 uninduced=i
CCOc1ccc(-n2c(-c3ccoc3)nc3ccccc3c2=O)cc1	i	i	0.05	i	i	-13	nt	nt	nt	nt
CN(C)CCOC(=O)c1cn(Cc2ccccc2)c2ccccc12	i	i	-7*	i	i	-3	nt	nt	nt	nt	hERG inh=53%*;KCNK9 inh-2=i;Kir2-1 patch inh=33%*
COC(=O)C1=C(c2cccc(C#N)c2)C[C@@H]2CC[C@H]1N2C(=O)NCCOc1ccccc1Cl	nt	nt	nt	nt	i	nt	nt	nt	nt	nt
CSc1ccc(CN2CCN(C(=O)Cc3ccccc3)CC2)cc1	i	i	1.9	i	i	-1	nt	nt	nt	nt
O=c1cc(C(F)(F)F)c2cc3c4c(c2o1)CCCN4CCC3	37*	i	-11	i	i	-16	+	0.022*	i	i
O=C(O)c1[nH]c(=O)[nH]c(=O)c1F	i	i	-2.1	i	i	-7	nt	nt	nt	nt
Nc1ccc2ccc3cccc[n+]3c2c1	24*	i	-23	i	i	-44	+	0.0075*	i	i
CN(C)C1C(=O)C(C(N)=O)=C(O)C2(O)C(=O)C3=C(O)c4c(O)cccc4C(C)(O)C3C(O)C12 (centres undefined)	i	i	0.65	i	i	-7	nt	nt	nt	nt

Source: PubChem BioAssay
